Source: ChEMBL document CHEMBL1127053, “3,4-Dimethyl-4-(3-hydroxyphenyl)piperidines: opioid antagonists with potent anorectant activity” (J Med Chem, 1993)

How the values were obtained:
[1] = biological target: D(2) dopamine receptor (Rattus norvegicus, UniProt P61169); assay: Tested for affinity against dopamine D2 receptor using […] in rat brain; assay type: tissue-based
[2] = biological target: D(1A) dopamine receptor (Rattus norvegicus, UniProt P18901); assay: Tested for affinity against dopamine D1 receptor using [3H]SCH-23,390 in rat brain; assay type: tissue-based
[3] = biological target: T1, Adrenergic receptor alpha-1 (Rattus norvegicus, UniProt P15823+P23944+P43140); assay: Tested for affinity against alpha-adrenergic using [3H]WB-4101 in rat brain; assay type: tissue-based
T1 sequence (P15823 whole entry): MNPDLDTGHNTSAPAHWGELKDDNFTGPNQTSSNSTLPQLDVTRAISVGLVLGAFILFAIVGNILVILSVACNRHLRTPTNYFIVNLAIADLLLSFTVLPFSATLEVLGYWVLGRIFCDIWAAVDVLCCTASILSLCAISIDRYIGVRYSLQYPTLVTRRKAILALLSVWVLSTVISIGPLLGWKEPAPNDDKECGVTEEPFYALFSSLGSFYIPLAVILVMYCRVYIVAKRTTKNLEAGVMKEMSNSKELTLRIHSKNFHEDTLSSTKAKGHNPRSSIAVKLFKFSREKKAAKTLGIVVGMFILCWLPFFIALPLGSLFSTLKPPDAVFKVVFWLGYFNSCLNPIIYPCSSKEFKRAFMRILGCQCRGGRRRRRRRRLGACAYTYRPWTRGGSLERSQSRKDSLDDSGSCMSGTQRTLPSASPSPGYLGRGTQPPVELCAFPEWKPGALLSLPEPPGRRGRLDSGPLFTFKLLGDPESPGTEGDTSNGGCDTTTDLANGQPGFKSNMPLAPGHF
T1 sequence (P23944 whole entry): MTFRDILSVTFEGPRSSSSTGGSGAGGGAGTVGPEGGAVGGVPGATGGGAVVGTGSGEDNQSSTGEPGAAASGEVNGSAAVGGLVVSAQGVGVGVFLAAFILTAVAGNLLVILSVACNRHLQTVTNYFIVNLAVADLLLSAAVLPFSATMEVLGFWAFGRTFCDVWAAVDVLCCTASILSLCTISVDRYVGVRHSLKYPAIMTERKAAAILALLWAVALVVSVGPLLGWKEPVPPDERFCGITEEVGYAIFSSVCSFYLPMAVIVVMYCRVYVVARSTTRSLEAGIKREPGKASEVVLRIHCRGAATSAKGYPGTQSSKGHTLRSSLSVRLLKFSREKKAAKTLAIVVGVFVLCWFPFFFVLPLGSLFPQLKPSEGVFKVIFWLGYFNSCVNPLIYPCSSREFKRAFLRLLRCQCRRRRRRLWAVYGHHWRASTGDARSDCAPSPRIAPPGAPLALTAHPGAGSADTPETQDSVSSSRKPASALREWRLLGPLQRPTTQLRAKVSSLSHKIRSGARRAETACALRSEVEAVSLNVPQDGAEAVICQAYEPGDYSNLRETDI
T1 sequence (P43140 whole entry): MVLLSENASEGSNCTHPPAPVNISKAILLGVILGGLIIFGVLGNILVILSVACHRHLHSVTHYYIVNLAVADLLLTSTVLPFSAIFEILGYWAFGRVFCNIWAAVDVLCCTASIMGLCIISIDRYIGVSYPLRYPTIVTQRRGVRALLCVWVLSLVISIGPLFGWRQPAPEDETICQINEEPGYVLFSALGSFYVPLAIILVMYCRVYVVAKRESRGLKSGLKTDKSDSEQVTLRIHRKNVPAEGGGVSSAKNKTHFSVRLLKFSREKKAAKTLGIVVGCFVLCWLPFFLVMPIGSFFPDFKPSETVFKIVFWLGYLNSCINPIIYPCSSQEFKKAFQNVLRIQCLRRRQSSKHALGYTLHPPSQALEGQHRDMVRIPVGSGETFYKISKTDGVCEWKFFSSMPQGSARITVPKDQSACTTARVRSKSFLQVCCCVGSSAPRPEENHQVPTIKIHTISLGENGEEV
Method in brief: (§1)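 Radioligand binding in cortical membranes from male Sprague-Dawley rats (110-150 g). Ligands: [3H]serotonin for 5-HT1, [3H]QNB for muscarinic, [3H]WB4101 for α1, [3H]clonidine for α2, [3H]dihydroalprenolol for β-adrenergic.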

[4] = biological target: Kappa-type opioid receptor (Mus musculus) (UniProt P33534); assay: Antagonist activity towards U50 488 induced kappa opioid receptor by mouse writhing assay at 2.5 mg/kg subcutaneously; assay type: functional, organism-based; design: dose 2.5 mg/kg
Method in brief: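 Mouse acetic acid writhing: 0.6% acetic acid ip, writhes counted for 10 min starting 5 min after injection. 5 mice/point, ≥5 doses varied 2-fold, each mouse used once. AD50 = antagonist dose reducing agonist-induced writhing inhibition to 50%.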

[5] = Tested for affinity against serotonin 5-HT1 receptor using [3H]5-HT in rat brain; assay type: tissue-based; method in brief: as §1
[6] = biological target: Serotonin receptor 2a and 2c (5HT2A and 5HT2C) (Rattus norvegicus, UniProt P08909+P14842); assay: Tested for affinity against serotonin 5-HT2 receptor using […] (frontal cortex) in rat brain; assay type: tissue-based
[7] = biological target: Delta-type opioid receptor (Mus musculus) (UniProt P32300); conditions: Vas deferens; 2 nM
[8] = biological target: Kappa-type opioid receptor (Cavia porcellus) (UniProt P41144); conditions: Ileum, 2 nM
Chain of Kappa-type opioid receptor (Cavia porcellus) (P41144 whole entry): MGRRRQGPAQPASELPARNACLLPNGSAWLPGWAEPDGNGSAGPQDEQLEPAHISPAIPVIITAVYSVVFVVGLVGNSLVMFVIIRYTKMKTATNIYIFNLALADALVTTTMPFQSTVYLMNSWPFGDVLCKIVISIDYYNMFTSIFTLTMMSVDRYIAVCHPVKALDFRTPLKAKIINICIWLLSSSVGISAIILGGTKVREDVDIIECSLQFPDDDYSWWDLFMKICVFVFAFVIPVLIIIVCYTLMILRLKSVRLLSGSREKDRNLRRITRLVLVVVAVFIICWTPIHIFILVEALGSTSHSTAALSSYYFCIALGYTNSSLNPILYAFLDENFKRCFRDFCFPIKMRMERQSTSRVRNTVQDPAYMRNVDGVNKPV

Chain of D(2) dopamine receptor (P61169 whole entry): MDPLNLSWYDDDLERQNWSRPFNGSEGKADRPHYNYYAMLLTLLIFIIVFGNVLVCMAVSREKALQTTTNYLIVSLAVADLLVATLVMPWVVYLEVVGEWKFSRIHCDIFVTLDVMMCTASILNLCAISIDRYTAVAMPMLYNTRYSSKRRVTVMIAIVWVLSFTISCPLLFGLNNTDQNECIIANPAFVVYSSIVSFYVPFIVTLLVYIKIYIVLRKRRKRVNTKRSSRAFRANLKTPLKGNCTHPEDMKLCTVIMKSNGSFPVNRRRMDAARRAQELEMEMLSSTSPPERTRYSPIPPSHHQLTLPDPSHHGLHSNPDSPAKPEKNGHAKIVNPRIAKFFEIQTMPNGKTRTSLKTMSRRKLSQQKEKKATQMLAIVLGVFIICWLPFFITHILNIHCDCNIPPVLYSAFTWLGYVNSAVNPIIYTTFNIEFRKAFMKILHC
Chain of Kappa-type opioid receptor (Mus musculus) (P33534 whole entry): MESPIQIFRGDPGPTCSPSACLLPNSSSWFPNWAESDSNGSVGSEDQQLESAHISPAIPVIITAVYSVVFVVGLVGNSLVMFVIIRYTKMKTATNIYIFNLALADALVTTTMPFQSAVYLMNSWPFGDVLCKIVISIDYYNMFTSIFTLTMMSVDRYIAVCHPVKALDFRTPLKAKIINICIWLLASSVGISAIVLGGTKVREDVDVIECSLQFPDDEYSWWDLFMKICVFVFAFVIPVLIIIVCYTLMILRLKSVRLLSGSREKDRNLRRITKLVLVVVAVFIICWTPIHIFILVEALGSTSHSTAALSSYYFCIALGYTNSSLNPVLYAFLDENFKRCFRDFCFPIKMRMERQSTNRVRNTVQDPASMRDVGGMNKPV
Chain of D(1A) dopamine receptor (P18901 whole entry): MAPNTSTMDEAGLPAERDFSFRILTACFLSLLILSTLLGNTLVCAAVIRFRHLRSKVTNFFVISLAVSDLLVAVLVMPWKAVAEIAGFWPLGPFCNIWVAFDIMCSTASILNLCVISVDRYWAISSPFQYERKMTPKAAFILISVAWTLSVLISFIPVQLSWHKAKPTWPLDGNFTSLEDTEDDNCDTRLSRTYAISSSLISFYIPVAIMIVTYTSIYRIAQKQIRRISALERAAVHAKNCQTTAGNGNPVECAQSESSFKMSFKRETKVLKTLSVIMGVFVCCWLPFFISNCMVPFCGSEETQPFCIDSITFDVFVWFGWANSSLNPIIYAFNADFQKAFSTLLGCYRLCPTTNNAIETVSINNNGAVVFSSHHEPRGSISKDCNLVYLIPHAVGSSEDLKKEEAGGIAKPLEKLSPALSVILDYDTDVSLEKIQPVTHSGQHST
Chain of Delta-type opioid receptor (Mus musculus) (P32300 whole entry): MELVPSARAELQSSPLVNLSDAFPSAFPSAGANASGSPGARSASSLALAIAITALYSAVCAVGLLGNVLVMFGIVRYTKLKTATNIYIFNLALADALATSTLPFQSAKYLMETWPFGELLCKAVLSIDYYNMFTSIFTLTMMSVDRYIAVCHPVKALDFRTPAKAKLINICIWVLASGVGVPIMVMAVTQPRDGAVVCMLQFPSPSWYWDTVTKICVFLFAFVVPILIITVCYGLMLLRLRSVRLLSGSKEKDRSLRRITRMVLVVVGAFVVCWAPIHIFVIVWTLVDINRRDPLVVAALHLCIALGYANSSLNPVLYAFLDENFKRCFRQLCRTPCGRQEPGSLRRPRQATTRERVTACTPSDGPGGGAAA

C[C@H]1CN(CC[C@H](O)C2CCCCC2)CC[C@@]1(C)c1cccc(O)c1
IC50 [1]: > 1000 nM | IC50 [2]: > 1000 nM | IC50 [3]: > 5000 nM | AD50 [4]: 0.05 mg/kg | IC50 [5]: > 1000 nM | IC50 [6]: > 1000 nM | Ke [7]: 1.64 nM | Ke [8]: 0.31 nM
